Bioassay records (PubChem)
HNF4A DNA FP = change in binding of human HNF4A to DNA, primary screen, biochemical, fluorescence polarization, FITC-DNA; 1 h; 360,000 tested, 0.3% active; activity change, % at 10 µM; Hepatocyte nuclear factor 4-alpha (Homo sapiens), P41235; in the data active means activity change above about 30%, passing the limit was not always enough
Target sequence (P41235 whole entry, looked up): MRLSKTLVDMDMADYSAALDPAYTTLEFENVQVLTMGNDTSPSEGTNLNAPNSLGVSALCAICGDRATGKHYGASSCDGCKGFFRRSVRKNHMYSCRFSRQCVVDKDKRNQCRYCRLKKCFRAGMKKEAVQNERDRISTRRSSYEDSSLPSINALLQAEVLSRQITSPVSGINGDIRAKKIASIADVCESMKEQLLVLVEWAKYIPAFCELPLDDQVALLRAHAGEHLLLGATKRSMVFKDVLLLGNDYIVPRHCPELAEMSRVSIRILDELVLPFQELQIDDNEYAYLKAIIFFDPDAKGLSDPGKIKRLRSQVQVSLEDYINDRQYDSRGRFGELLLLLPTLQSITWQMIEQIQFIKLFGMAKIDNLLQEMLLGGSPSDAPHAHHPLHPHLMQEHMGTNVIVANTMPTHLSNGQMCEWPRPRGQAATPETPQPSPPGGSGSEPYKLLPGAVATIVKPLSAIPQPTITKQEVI
Rpn11 block = Rpn11 (PSMD14) deubiquitinase inhibitors, primary screen, biochemical, fluorescence polarization, uHTS | 360,000 tested, 0.59% active | inhibition, % at 20 µM | 26S proteasome non-ATPase regulatory subunit 14 (Homo sapiens), O00487 | human 26S proteasome, Ub4-pepOG fluorescence polarization; 20S core pre-blocked with epoxomicin | AID 588493, 2011;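 active means inhibition at 20 µM, scaled to each plate's controls, above about 33%, limit read from the data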
TPT1 inhibitor = Candida albicans TPT1 enzyme inhibitors, primary screen, biochemical, fluorescence polarization; tRNA 2'-phosphotransferase TPT1 (Candida albicans SC5314); recombinant caTPT1, FP RNA substrate dephosphorylation; inhibition, % at 5 µM; 300,000 tested, 0.81% active;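 active means inhibition above the mean of all tested compounds plus 3 SD, set per screening campaign, cut at about 24% in these data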;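 further: plate controls were DMSO alone for no effect and ferristatin control at 100 nM for full effect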
SENP1 FRET inh = human SENP1 catalytic domain inhibitors, primary screen, biochemical, FRET, uHTS; Sentrin-specific protease 1 (Homo sapiens), Q9P0U3; 360,000 tested, 0.21% active; recombinant SENP1 catalytic domain, CyPet-SUMO1-YPet FRET cleavage; AID 624204, 2012; inhibition, % at 10 µM;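 active means inhibition at least 30% at 10 µM, raw YFP signal under a set limit, fluorescence ratio 0.5 to 1.5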;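 further: 0% = enzyme with DMSO and 100% = no enzyme wells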
Target sequence (Q9P0U3 419-644 limits assumed): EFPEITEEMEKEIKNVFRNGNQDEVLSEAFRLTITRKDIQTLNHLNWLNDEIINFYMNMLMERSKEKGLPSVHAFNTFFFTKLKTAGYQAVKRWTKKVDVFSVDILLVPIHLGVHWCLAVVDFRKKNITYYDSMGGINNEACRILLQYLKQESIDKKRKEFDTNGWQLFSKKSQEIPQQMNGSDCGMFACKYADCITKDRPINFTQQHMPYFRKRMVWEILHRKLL
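Test system: recombinant human SENP1 catalytic domain, His6-tagged / Medium: pH 8 Tris buffer with EDTA, NaCl, BME, BSA, NP40, catalase / Also added: SUMO1 FRET substrate flanked by Cypet and Ypet, 25 nM / Times: 50 min reaction at room temperature / Signal: FRET, CFP and YFP emission / Control set: no-enzyme low control and enzyme-plus-DMSO high control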
CSN deneddyl inh = inhibitors of CSN-mediated cullin deneddylation, primary screen, biochemical, fluorescence polarization, uHTS. Purified CSN, SCF-Nedd8-OG deneddylation. 360,000 tested, 0.38% active. COP9 signalosome complex subunit 5 (Homo sapiens), Q92905. inhibition, % at 12.5 µM;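 active means pattern-corrected inhibition above about 35%, with an unprinted fluorescence ratio check between 0.5 and 1.5, limit read from the data, passing the limit was not always enough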;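 further: 0% = enzyme with substrate and 100% = substrate without enzyme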
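assay system = purified human Csn5 enzyme expressed in HEK293T cells | amount = 0.24 nM enzyme | buffer or medium = Tris/NaCl/DTT buffer, pH 7.5 | reagent = 10 nM SCFSkp2-Nedd8OG | compound = one concentration, 12.5 µM, 0.25% DMSO | times = 90 min reaction at room temperature | signal = FP | read-out basis = % inhibition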
ATG4B inh = ATG4B protease inhibitors, primary screen, biochemical, fluorescence, uHTS; AID 504462, 2011; 340,000 tested, 0.51% active; inhibition, % at 8.33 µM; ATG4B cleavage of LC3-PLA2, NBD-HPC fluorescence, 1 h; in the data active means inhibition above about 40%
* = called active by the depositor. Compounds with a hit are over-represented: about 2% of the library has one in this group of screens.

How did Cc1ccc(NCCN(C)C)c2c(=O)c3cc(O)ccc3sc12 do in these assays?
HNF4A DNA FP: 52.2*; Rpn11 block: 36.7; SENP1 FRET inh: 37.2*; CSN deneddyl inh: 12.8; ATG4B inh: -4.1

How did Cc1ccc(/C=C2\SC(=S)N(CCCC(=O)Nc3ccccn3)C2=O)cc1 do in these assays?
HNF4A DNA FP: -0.6; Rpn11 block: -8.2; TPT1 inhibitor: -2.3; SENP1 FRET inh: 0.8; CSN deneddyl inh: 4.7; ATG4B inh: -3.5

Results for C#CCOCCOCCOCCNc1nc(N2CCN(C(=O)[C@H](CCCCN)n3cc(CN)nn3)CC2)nc(N2CCN(C(=O)[C@H](CCCCN)n3cc(CN)nn3)CC2)n1 ?
HNF4A DNA FP: 59.4*; Rpn11 block: -7.3; SENP1 FRET inh: -1.6; CSN deneddyl inh: 38.8*; ATG4B inh: 4.6

Results for COc1ccc(S(=O)(=O)NC(=O)C2(C)CCN2C(=O)Cc2cccc3ccccc23)cc1 (stereo not given) ?
HNF4A DNA FP: 0.3; Rpn11 block: -4.6; SENP1 FRET inh: 0.2; CSN deneddyl inh: 2.7

Results for Cc1ccc(S(=O)(=O)c2cc3c(=O)n4ccccc4nc3n(Cc3ccco3)c2=N)cc1 ?
HNF4A DNA FP: -26.2; Rpn11 block: -1.6; TPT1 inhibitor: 23.9; SENP1 FRET inh: -31.1; CSN deneddyl inh: 38.0*; ATG4B inh: -3.8

What do the screens show for `CCOC(=O)c1c(/N=C/C2C(=O)CCCC2=O)sc2c1CCCC2`?
HNF4A DNA FP: 6.6; Rpn11 block: -0.3; TPT1 inhibitor: -7.6; SENP1 FRET inh: -24.9; CSN deneddyl inh: -2.4; ATG4B inh: 28.4

What do the screens show for `Cc1nn(C)c(C)c1CNC(=O)Nc1cccc(Cl)c1C`?
HNF4A DNA FP: -0.1; Rpn11 block: -0.6; TPT1 inhibitor: 3.3; SENP1 FRET inh: -0.5; CSN deneddyl inh: -0.4; ATG4B inh: 3.4

Results for Cn1cccc1C(=O)NC(=O)COC(=O)CCNS(=O)(=O)c1ccc(Cl)cc1 ?
HNF4A DNA FP: -4.3; Rpn11 block: -1.1; SENP1 FRET inh: -1.9; CSN deneddyl inh: -0.3; ATG4B inh: -7.8

What do the screens show for `Cc1cc(N2C(=O)C(O)=C(C(=O)c3ccc(C)o3)C2c2cccs2)no1` (stereo not given)?
HNF4A DNA FP: -0.7; Rpn11 block: -0.5; TPT1 inhibitor: -0.5; SENP1 FRET inh: -23.6; CSN deneddyl inh: 1.7; ATG4B inh: -2.0

How did Cc1cccc(C(=O)NCC(=O)N2CCN(c3ccccn3)CC2)c1 do in these assays?
HNF4A DNA FP: 0.7; Rpn11 block: 3.3; SENP1 FRET inh: -0.7; CSN deneddyl inh: -1.8; ATG4B inh: -9.2

What do the screens show for `C/C(N)=C(/C#N)C(=O)COC(=O)C1CCC(C(C)(C)C)CC1` (stereo not given)?
HNF4A DNA FP: -1.1; Rpn11 block: 2.6; TPT1 inhibitor: -2.4; SENP1 FRET inh: -1.7; CSN deneddyl inh: 116.8*; ATG4B inh: -8.9

Results for Nc1ccn([C@@H]2O[C@H](CNCc3ccc(C#CCCO)cc3)[C@@H](O)[C@H]2O)c(=O)n1 ?
HNF4A DNA FP: -1.6; Rpn11 block: -1.2; SENP1 FRET inh: -1.4; CSN deneddyl inh: 45.0*

What do the screens show for `NC(=O)c1ccccc1NC(=O)c1cccc(C(=O)Nc2ccccc2C(N)=O)n1`?
HNF4A DNA FP: 3.2; Rpn11 block: 3.1; TPT1 inhibitor: -2.3; SENP1 FRET inh: 0.3; CSN deneddyl inh: 35.2*; ATG4B inh: 2.1

How did O=C(O)c1ccc(S(=O)(=O)NCC2CCCCC2)cc1 do in these assays?
HNF4A DNA FP: 72.5*; Rpn11 block: -8.1; SENP1 FRET inh: -0.1; CSN deneddyl inh: -3.3; ATG4B inh: -0.1

Results for Cc1ccnc(NS(=O)(=O)c2ccc(NC(=O)Cc3c(F)cccc3Cl)cc2)n1 ?
HNF4A DNA FP: 48.3*; Rpn11 block: -4.1; TPT1 inhibitor: 1.3; SENP1 FRET inh: 1.0; CSN deneddyl inh: -0.1; ATG4B inh: -8.2

How did Cc1cccc(NC(=O)NNC(=O)c2ccccn2)c1 do in these assays?
HNF4A DNA FP: 4.8; Rpn11 block: -1.1; SENP1 FRET inh: 2.3; CSN deneddyl inh: -2.7; ATG4B inh: 4.9

Results for COc1ccc(Cc2nc3ccccc3n2CC(=O)N/N=C/c2ccc(C)cc2O)cc1OC ?
HNF4A DNA FP: 39.1*; Rpn11 block: 21.3; TPT1 inhibitor: -1.6; SENP1 FRET inh: -4.7; CSN deneddyl inh: 59.5*; ATG4B inh: -10.8

What do the screens show for `CCCCCCCCCCCCCCC[C@@H](O)[C@@H](N)CO`?
HNF4A DNA FP: 121.2*; Rpn11 block: 10.4; SENP1 FRET inh: -0.5; CSN deneddyl inh: 84.1*; ATG4B inh: -10.8

What do the screens show for `CCSc1nnc(-c2cnn(-c3ccccc3)c2-n2cccc2)n1C`?
HNF4A DNA FP: 2.0; Rpn11 block: 1.5; TPT1 inhibitor: -4.3; SENP1 FRET inh: 1.1; CSN deneddyl inh: -2.7; ATG4B inh: 9.6

What do the screens show for `CN(C)c1ccc(N/C=C/C(=O)c2ccco2)cc1`?
HNF4A DNA FP: 6.7; Rpn11 block: 15.2; TPT1 inhibitor: 16.5; SENP1 FRET inh: 71.2*; CSN deneddyl inh: 7.1; ATG4B inh: 0.1

Results for CC(=O)N(/N=C/c1ccc(C)cc1)c1nc(CCl)cs1 ?
HNF4A DNA FP: 0.3; Rpn11 block: 5.0; TPT1 inhibitor: -1.5; SENP1 FRET inh: -0.7; CSN deneddyl inh: 11.2; ATG4B inh: -12.1

How did N#Cc1c(NC(=O)c2ccco2)sc2c1CCC2 do in these assays?
HNF4A DNA FP: -16.0; Rpn11 block: 13.7; TPT1 inhibitor: 2.2; SENP1 FRET inh: -11.0; CSN deneddyl inh: 39.3*; ATG4B inh: -4.7

Results for CCOC(=O)C1CCN(c2nc3ccccc3nc2C(C#N)C(=O)OC(C)C)CC1 (stereo not given) ?
HNF4A DNA FP: 78.7; TPT1 inhibitor: 1.4; SENP1 FRET inh: -23.1; CSN deneddyl inh: 45.1*; ATG4B inh: -9.6

What do the screens show for `N#Cc1c(-c2ccc(F)cc2)cc(-c2cccnc2)nc1N`?
HNF4A DNA FP: 4.2; Rpn11 block: 11.7; TPT1 inhibitor: 5.9; SENP1 FRET inh: -117.6; CSN deneddyl inh: 3.2; ATG4B inh: -7.5

What do the screens show for `C#CCOCCOCCOCCNc1nc(N2CCN(C(=O)Cn3cc(CC(C)O)nn3)CC2)nc(N2CCN(C(=O)[C@H](C)n3cc(CCC(=O)O)nn3)CC2)n1` (stereo not given in full)?
HNF4A DNA FP: -0.8; Rpn11 block: -4.0; SENP1 FRET inh: 2.6; CSN deneddyl inh: -0.9; ATG4B inh: -2.1
